In ChEMBL document CHEMBL3817826, “H2S-Donating Doxorubicins May Overcome Cardiotoxicity and Multidrug Resistance” (J Med Chem, 2016):
Activity calls are given as the source filed them. No cut-off for these calls is given here.

How the values were obtained:
[1] = test system: U2OS; experiment: Induction of intracellular ROS accumulation in human U2OS/DX30 cells at 5 uM incubated for 24 hrs by DCFDA-AM probe-based fluorimetrical analysis relative to control; assay type: functional, cell-based
Summary of the method: (§1)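 After 24 h at 5 μM, 1×10^6 cells in 0.5 mL PBS were loaded with 5 μM DCFDA-AM for 30 min at 37 °C, spun and resuspended. Fluorescence read at ex 492/em 517 nm, expressed as nmol ROS/mg cell protein. Duplicate, n = 3, mean ± SD.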

[2] = Induction of H2S release from compound in IMDM at 100 uM incubated for 1 to 24 hrs using DNS-Az by fluorimetric assay-based HPLC analysis; assay type: physicochemical
Summary of the method: (§2)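 Compound at 200 μM initial (half concentration for two low-solubility compounds) in medium or human serum at 37 °C with dansyl azide. Sampled at 1, 4 and 24 h, diluted with CH3CN, spun and filtered. Isocratic RP-HPLC with fluorescence ex 340/em 535 nm. Dansyl amide peak quantified against NaHS calibration as H2S index. At least triplicate.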

[3] = test system: U2OS; experiment: Increase in intracellular ROS accumulation in human U2OS/DX30 cells at 5 uM incubated for 24 hrs in presence of hydroxocobalamin by DCFDA-AM probe-based fluorimetrical analysis relative to control; assay type: functional, cell-based
Summary of the method: (§3)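 Cells grown in DMEM with 10% FBS at 37 °C, 5% CO2, resistant variants selected in 30, 100 or 580 ng/mL doxorubicin; treated 24 h with 5 μM drug plus 100 μM hydroxocobalamin. 1×10^6 cells loaded 30 min at 37 °C with 5 μM DCFDA-AM in PBS; fluorescence at ex 492/em 517 nm, expressed as nmol ROS/mg protein; duplicates, n = 3.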

[4] = test system: H9c2; experiment: Cytotoxicity in rat H9c2 cells at 5 uM incubated for 24 hrs by LDH release-based spectrofluorimetrical analysis relative to control; assay type: cell-based; conditions: h9c2, 24 h
Summary of the method: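 Cells exposed 24 h to 5 μM drug in DMEM with 10% FBS at 37 °C, 5% CO2. Medium spun 12,000 × g 5 min. Cells sonicated in 82.3 mM triethanolamine phosphate-HCl pH 7.6. LDH in medium and lysate followed 6 min at 340 nm. Extracellular LDH reported as % of total dish activity, duplicate, n = 3, mean ± SD.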

[5] = Induction of H2S release from compound in DMEM at 100 uM incubated for 1 to 24 hrs using DNS-Az by fluorimetric assay-based HPLC analysis; assay type: physicochemical; summary of the method: as §2
[6] = test system: H9c2; experiment: Cytotoxicity in rat H9c2 cells assessed as intracellular ROS accumulation at 5 uM incubated for 24 hrs by DCFDA-AM probe-based fluorimetrical analysis relative to control; assay type: cell-based; conditions: h9c2, 24 h; summary of the method: as §1
[7] = test system: U2OS; experiment: Increase in intracellular ROS accumulation in human U2OS cells at 5 uM incubated for 24 hrs in presence of hydroxocobalamin by DCFDA-AM probe-based fluorimetrical analysis relative to control; assay type: functional, cell-based; summary of the method: as §3
[8] = test system: U2OS; experiment: Drug uptake in human U2OS cells at 5 uM incubated for 24 hrs by fluorimetrical analysis; assay type: ADME, cell-based
Summary of the method: (§4)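 Intracellular drug measured after 24 h exposure to 5 μM. Cell lysates read fluorimetrically at ex 475/em 553 nm with cell-free blank subtracted. Converted by calibration curve to nmol drug/mg cell protein. Duplicate, n = 3, mean ± SD.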

[9] = Half life of compound assessed as human serum esterase-mediated degradation at 100 uM by RP-HPLC analysis; assay type: ADME
Summary of the method: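 10 mM DMSO stock added to human serum pre-warmed to 37 °C, giving 100 μM final. Samples taken over time and deproteinized with equal volume acetonitrile/0.1% HCOOH, then spun 2150 g 10 min and filtered. Analysed by RP-HPLC against 1–200 μM calibration. t1/2 from one-phase exponential decay fit, at least triplicate.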

[10] = test system: H9c2; experiment: Cytotoxicity in rat H9c2 cells at 5 uM incubated for 24 hrs in presence of NAC by LDH release-based spectrofluorimetrical analysis relative to control; assay type: cell-based; conditions: h9c2, 24 h
[11] = Drug uptake in human U2OS/DX100 cells at 5 uM incubated for 24 hrs by fluorimetrical analysis; assay type: ADME, cell-based; summary of the method: as §4
[12] = test system: U2OS; experiment: Induction of intracellular ROS accumulation in human U2OS/DX580 cells at 5 uM incubated for 24 hrs by DCFDA-AM probe-based fluorimetrical analysis relative to control; assay type: functional, cell-based; summary of the method: as §1
[13] = Drug uptake in human U2OS/DX30 cells at 5 uM incubated for 24 hrs by fluorimetrical analysis; assay type: ADME, cell-based; summary of the method: as §4
[14] = target: DNA topoisomerase 2-alpha (Homo sapiens) (UniProt P11388); experiment: Inhibition of human topoisomerase 2-mediated DNA cleavage at 5 uM using supercoiled pHOT1 plasmid as substrate by agarose gel electrophoresis
[15] = Half life of compound in pre-heated DMEM at 200 uM at 37 degC by RP-HPLC analysis; assay type: physicochemical
Summary of the method: (§5)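 10 mM DMSO stock diluted into medium pre-warmed to 37 °C, giving 200 μM final, then incubated at 37 °C. Aliquots diluted 1:1 with acetonitrile/0.1% HCOOH, filtered and run on RP-HPLC, quantified against 1–200 μM standards. t1/2 from one-phase exponential decay fit, at least triplicate.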

[16] = test system: U2OS; experiment: Activity at PgP in human […] cells assessed as Vmax measured per mg of protein incubated for 20 mins by fluorimetrical analysis; assay type: cell-based
Summary of the method: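 U-2OS/DX580 cells exposed 20 min to 0-50 μM drug, washed, intracellular doxorubicin read fluorimetrically; parallel dishes left a further 10 min at 37 °C before reading. Efflux rate (difference, nmol extruded/min/mg cell protein) plotted against initial concentration; Vmax and Km fitted. Means ± SD, n = 3.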

[17] = test system: H9c2; experiment: Cytotoxicity in rat H9c2 cells assessed as intracellular ROS accumulation at 5 uM incubated for 24 hrs in presence of hydroxocobalamin by DCFDA-AM probe-based fluorimetrical analysis relative to control; assay type: cell-based; conditions: h9c2, 24 h
Summary of the method: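 H9c2 cells held 24 h with 5 μM drug plus 100 μM hydroxocobalamin, then loaded with 5 μM DCFDA-AM for 30 min at 37 °C. Fluorescence read at 492/517 nm, expressed as nmol ROS/mg protein. Duplicate, n = 3.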

[18] = test system: U2OS; experiment: Induction of intracellular ROS accumulation in human U2OS/DX100 cells at 5 uM incubated for 24 hrs by DCFDA-AM probe-based fluorimetrical analysis relative to control; assay type: functional, cell-based; summary of the method: as §1
[19] = test system: H9c2; experiment: Drug uptake in rat H9c2 cells at 5 uM incubated for 24 hrs by fluorimetrical analysis; assay type: ADME, cell-based; conditions: h9c2, 24 h; summary of the method: as §4
[20] = Stability of compound in pre-heated IMDM at 200 uM at 37 degC by RP-HPLC analysis; assay type: physicochemical; summary of the method: as §5
[21] = Drug uptake in human U2OS/DX580 cells at 5 uM incubated for 24 hrs by fluorimetrical analysis; assay type: ADME, cell-based; summary of the method: as §4
[22] = test system: U2OS; experiment: Increase in intracellular ROS accumulation in human U2OS/DX580 cells at 5 uM incubated for 24 hrs in presence of hydroxocobalamin by DCFDA-AM probe-based fluorimetrical analysis relative to control; assay type: functional, cell-based; summary of the method: as §3
[23] = test system: Serum; experiment: Induction of H2S release from compound in human serum at 100 uM incubated for 1 to 24 hrs using DNS-Az by fluorimetric assay-based HPLC analysis; assay type: functional; summary of the method: as §2
[24] = test system: U2OS; experiment: Induction of intracellular ROS accumulation in human U2OS cells at 5 uM incubated for 24 hrs by DCFDA-AM probe-based fluorimetrical analysis relative to control; assay type: functional, cell-based; summary of the method: as §1
[25] = test system: U2OS; experiment: Increase in intracellular ROS accumulation in human U2OS/DX100 cells at 5 uM incubated for 24 hrs in presence of hydroxocobalamin by DCFDA-AM probe-based fluorimetrical analysis relative to control; assay type: functional, cell-based; summary of the method: as §3

Chain of DNA topoisomerase 2-alpha (Homo sapiens) (P11388 whole entry): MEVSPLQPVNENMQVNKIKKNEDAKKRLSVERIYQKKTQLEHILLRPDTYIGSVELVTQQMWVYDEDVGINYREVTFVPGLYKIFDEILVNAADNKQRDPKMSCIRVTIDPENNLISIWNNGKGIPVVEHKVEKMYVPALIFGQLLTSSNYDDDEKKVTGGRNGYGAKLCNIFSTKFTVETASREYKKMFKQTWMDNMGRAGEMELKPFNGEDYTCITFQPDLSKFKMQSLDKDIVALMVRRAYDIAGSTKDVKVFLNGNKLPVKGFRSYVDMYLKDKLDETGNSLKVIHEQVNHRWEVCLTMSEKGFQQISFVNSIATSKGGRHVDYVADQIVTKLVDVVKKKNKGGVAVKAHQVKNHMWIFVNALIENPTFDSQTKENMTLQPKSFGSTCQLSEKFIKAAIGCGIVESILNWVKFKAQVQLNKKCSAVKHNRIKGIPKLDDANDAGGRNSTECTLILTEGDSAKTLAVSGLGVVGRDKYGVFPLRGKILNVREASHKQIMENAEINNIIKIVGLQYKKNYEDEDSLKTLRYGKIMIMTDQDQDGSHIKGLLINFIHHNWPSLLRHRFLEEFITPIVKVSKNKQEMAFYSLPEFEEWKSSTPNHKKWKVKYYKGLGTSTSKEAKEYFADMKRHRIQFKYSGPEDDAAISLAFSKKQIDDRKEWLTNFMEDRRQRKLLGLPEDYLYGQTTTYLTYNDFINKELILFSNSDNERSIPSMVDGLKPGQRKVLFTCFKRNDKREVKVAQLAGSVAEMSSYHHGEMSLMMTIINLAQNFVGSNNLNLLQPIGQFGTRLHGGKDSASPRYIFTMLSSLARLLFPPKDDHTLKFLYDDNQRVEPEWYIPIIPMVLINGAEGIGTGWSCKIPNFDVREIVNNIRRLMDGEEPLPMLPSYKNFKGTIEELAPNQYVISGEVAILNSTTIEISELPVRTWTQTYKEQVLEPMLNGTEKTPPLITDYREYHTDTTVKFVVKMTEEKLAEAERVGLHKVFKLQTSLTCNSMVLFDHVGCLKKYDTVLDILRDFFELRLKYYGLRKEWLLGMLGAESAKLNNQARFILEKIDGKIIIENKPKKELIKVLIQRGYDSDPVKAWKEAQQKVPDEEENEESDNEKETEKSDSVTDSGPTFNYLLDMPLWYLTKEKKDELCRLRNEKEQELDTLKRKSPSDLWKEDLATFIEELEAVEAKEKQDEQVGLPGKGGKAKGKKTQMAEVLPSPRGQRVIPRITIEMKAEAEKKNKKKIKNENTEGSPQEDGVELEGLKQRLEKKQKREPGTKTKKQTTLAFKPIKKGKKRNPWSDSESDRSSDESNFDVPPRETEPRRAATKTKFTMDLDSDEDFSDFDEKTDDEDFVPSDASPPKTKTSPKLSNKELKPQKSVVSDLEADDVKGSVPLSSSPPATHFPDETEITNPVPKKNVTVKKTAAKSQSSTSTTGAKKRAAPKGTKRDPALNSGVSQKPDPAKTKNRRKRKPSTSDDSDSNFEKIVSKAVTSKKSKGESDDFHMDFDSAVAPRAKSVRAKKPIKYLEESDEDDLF

COc1cccc2c1C(=O)c1c(O)c3c(c(O)c1C2=O)C[C@@](O)(C(=O)COC(=O)c1ccc(-c2ssc(=S)c2-c2ccccc2)cc1)C[C@@H]3O[C@H]1C[C@H](N)[C@H](O)[C@H](C)O1.Cl
Activity [1]: inactive
Activity [2]: Not Active
Activity [3]: Active
Activity [4]: Non-toxic
Activity [5]: Not Active
Activity [6]: Non-toxic
Activity [7]: Active
Drug uptake [8]: Active
half-life at 100 µM [9]: 2.8 h
Activity [10]: Non-toxic
Drug uptake [11]: Active
Activity [12]: inactive
Drug uptake [13]: Active
inhibition [14]: inactive
half-life at 200 µM [15]: > 24 h
Vmax [16]: 10.2 nmol/min/mg
Activity [17]: Toxic
Activity [18]: inactive
Drug uptake [19]: Active
Stability [20]: Stable
Drug uptake [21]: Active
Activity [22]: Active
Activity [23]: Active
Activity [24]: inactive
Activity [25]: Active
